# Results published in the M2OR odorant receptor database.
# Target: T1, UniProt Q8VG27
# T1 sequence (whole entry): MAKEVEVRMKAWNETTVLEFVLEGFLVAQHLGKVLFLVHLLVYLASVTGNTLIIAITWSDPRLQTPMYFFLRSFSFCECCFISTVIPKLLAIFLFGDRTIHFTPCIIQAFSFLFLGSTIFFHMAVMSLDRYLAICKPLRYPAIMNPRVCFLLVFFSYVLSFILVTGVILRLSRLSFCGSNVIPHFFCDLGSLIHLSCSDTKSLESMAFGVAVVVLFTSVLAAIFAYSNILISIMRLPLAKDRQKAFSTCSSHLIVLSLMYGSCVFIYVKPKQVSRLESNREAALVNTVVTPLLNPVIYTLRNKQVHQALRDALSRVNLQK
# Conditions: stereoisomer not certain
# In short: (§1)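 Values were gathered from published papers (main text and supplementary material), with extra details requested from the original authors when needed, and checked for typos and inconsistencies. Each receptor–molecule pair is called responsive (active) if the original authors judged the measured signal statistically different from baseline, and non-responsive (inactive) otherwise. Assay methods varied by source, often transient mammalian cell-line luciferase assays. Recorded details include cell line, G-protein, co-transfected protein and tags.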
row,SMILES,odorant receptor agonist call
1,CC=CC(=O)C1=C(C)CCCC1(C)C,inactive
2,CCCCCOC(=O)CCC,inactive
3,CCCCCCCCCCOC(C)=O,active
4,CCCCCOC(=O)CC,inactive
5,CC1CCC(C(C)C)C(=O)C1 (centres undefined),inactive
6,CCCCCCCOC(=O)C(C)C,inactive
7,COc1nccnc1C(C)C,inactive
8,Cc1ccccc1OC(=O)C(C)C,inactive
9,CCC(C)c1nccnc1OC (centres undefined),inactive
10,CC1CC=CCCCCCCCCCC(=O)C1 (centres undefined),inactive
11,CC=C(C)C=O,inactive
12,CSSSC,inactive
13,C=C(C)C1CCC2(C)OC2C1 (centres undefined),inactive
14,C=C(C)C1CC=C(C)CC1 (centres undefined),inactive
15,CCOC(=O)C(C)CC (centres undefined),inactive
16,O=C(OCc1ccccc1)c1ccccc1O,inactive
17,CCC(C)O (centres undefined),inactive
18,Cc1occc1SSc1ccoc1C,inactive
19,CC(=O)OCc1ccc2c(c1)OCO2,inactive
20,CC(=O)OCCc1ccccc1,inactive
21,c1ccc2ncccc2c1,inactive

# Target: UniProt Q8VG28
# Conditions: stereoisomer not certain
# In short: as §1
# UniProt Q8VG28, sequence (Q8VG28 as listed by the source): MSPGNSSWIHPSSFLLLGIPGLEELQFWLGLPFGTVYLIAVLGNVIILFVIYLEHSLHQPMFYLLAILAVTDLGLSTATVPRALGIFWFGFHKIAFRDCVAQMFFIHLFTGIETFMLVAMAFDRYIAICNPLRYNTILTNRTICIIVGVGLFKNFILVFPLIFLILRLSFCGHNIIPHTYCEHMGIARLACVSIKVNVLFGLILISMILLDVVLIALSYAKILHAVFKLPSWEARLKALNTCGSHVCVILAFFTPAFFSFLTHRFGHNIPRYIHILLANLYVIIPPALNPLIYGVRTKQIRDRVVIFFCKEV
row,SMILES,odorant receptor agonist call
1,CCCCCCCC(=O)[O-].[H+],active
2,CCCCCCC(=O)[O-].[H+],inactive
3,CCCCCO,inactive
4,O=C([O-])CCCCC(=O)[O-].[H+].[H+],inactive
5,O=C(O)CCCCBr,inactive
6,CCCC(C)=O,inactive
7,CCCCOC(=O)CCC,inactive
8,O=C(O)CCCCCC(=O)O,inactive
9,O=C(O)CCCBr,inactive

# Target: T2, UniProt Q8VG49
# T2 sequence (whole entry): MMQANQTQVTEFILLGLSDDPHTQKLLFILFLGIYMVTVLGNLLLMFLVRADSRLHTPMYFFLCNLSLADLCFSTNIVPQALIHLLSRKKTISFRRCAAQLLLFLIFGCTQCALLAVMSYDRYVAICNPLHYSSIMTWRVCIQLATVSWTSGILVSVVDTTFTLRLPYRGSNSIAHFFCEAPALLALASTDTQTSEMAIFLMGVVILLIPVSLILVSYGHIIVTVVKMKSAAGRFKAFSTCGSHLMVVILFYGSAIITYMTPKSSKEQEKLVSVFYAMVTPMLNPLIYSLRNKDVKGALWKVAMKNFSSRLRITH
# Conditions: stereoisomer not certain
# In short: as §1
row,SMILES,odorant receptor agonist call
1,CCC(C(=O)O)c1ccccc1 (centres undefined),inactive
2,CCCCCCCC(=O)[O-].[H+],inactive
3,CCCCOC(=O)C(C)OC(=O)CCC (centres undefined),inactive
4,CCCCCCC(=O)[O-].[H+],inactive
5,CCCCCO,inactive
6,CCCC(C)=O,inactive
7,O=c1ccc2ccccc2o1,inactive

# Target: T3, UniProt Q8VG53
# T3 sequence (whole entry): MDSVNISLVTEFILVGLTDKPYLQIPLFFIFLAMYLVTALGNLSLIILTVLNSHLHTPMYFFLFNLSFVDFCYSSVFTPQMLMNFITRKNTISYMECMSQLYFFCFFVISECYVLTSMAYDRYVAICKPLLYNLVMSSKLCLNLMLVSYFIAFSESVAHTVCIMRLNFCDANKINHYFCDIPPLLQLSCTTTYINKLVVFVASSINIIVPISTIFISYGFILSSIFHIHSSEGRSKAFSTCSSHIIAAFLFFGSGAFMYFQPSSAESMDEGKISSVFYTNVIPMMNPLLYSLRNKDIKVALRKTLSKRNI
# Conditions: stereoisomer not certain
# In short: as §1
row,SMILES,odorant receptor agonist call
1,CC=CC(=O)C1=C(C)CCCC1(C)C,inactive
2,CCCCCOC(=O)CCC,inactive
3,CCCCCCCCCCOC(C)=O,inactive
4,CCCCCOC(=O)CC,inactive
5,CC1CCC(C(C)C)C(=O)C1 (centres undefined),inactive
6,CCCCCCCOC(=O)C(C)C,inactive
7,COc1nccnc1C(C)C,inactive
8,Cc1ccccc1OC(=O)C(C)C,inactive
9,CCC(C)c1nccnc1OC (centres undefined),inactive
10,CC1CC=CCCCCCCCCCC(=O)C1 (centres undefined),inactive
11,CC=C(C)C=O,inactive
12,CSSSC,inactive
13,C=C(C)C1CCC2(C)OC2C1 (centres undefined),inactive
14,C=C(C)C1CC=C(C)CC1 (centres undefined),inactive
15,CCOC(=O)C(C)CC (centres undefined),inactive
16,O=C(OCc1ccccc1)c1ccccc1O,inactive
17,CCC(C)O (centres undefined),inactive
18,Cc1occc1SSc1ccoc1C,inactive
19,CC(=O)OCc1ccc2c(c1)OCO2,inactive
20,CC(=O)OCCc1ccccc1,inactive
21,c1ccc2ncccc2c1,inactive

# Target: T4, UniProt Q8VG64
# T4 sequence (whole entry): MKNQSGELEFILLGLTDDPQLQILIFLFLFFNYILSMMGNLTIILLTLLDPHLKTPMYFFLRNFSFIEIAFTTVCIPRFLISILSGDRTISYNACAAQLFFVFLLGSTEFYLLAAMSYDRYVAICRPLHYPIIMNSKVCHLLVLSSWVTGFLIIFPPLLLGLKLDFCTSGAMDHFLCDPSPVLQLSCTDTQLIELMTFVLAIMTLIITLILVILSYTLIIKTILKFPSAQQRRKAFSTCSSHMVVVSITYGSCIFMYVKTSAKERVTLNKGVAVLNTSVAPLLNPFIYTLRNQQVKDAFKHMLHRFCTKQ
# Conditions: stereoisomer not certain
# In short: as §1
row,SMILES,odorant receptor agonist call
1,CC=CC(=O)C1=C(C)CCCC1(C)C,inactive
2,CCCCCOC(=O)CCC,inactive
3,CCCCCCCCCCOC(C)=O,inactive
4,CCCCCOC(=O)CC,inactive
5,CC1CCC(C(C)C)C(=O)C1 (centres undefined),inactive
6,CCCCCCCOC(=O)C(C)C,inactive
7,COc1nccnc1C(C)C,inactive
8,Cc1ccccc1OC(=O)C(C)C,inactive
9,CCC(C)c1nccnc1OC (centres undefined),inactive
10,CC1CC=CCCCCCCCCCC(=O)C1 (centres undefined),inactive
11,CC=C(C)C=O,inactive
12,CSSSC,inactive
13,C=C(C)C1CCC2(C)OC2C1 (centres undefined),inactive
14,C=C(C)C1CC=C(C)CC1 (centres undefined),inactive
15,CCOC(=O)C(C)CC (centres undefined),inactive
16,O=C(OCc1ccccc1)c1ccccc1O,inactive
17,CCC(C)O (centres undefined),inactive
18,Cc1occc1SSc1ccoc1C,inactive
19,CC(=O)OCc1ccc2c(c1)OCO2,inactive
20,CC(=O)OCCc1ccccc1,inactive
21,c1ccc2ncccc2c1,inactive

# Target: T5, UniProt Q8VG77
# T5 sequence (whole entry): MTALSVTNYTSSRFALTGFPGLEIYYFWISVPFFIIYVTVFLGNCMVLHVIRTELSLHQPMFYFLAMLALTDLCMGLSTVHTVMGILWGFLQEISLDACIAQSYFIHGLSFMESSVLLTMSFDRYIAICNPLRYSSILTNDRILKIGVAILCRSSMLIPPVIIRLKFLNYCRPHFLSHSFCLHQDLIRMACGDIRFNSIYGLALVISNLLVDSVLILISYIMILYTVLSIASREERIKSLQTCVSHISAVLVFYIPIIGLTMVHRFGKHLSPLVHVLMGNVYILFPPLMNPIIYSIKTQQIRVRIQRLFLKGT
# Conditions: stereoisomer not certain
# In short: as §1
row,SMILES,odorant receptor agonist call
1,CCC(C(=O)O)c1ccccc1 (centres undefined),inactive
2,CCCCCCCC(=O)[O-].[H+],inactive
3,CCCCOC(=O)C(C)OC(=O)CCC (centres undefined),inactive
4,CCCCCCC(=O)[O-].[H+],inactive
5,CCCCCO,inactive
6,CCCC(C)=O,inactive
7,O=c1ccc2ccccc2o1,inactive

# Target: T6, UniProt Q8VG96
# T6 sequence (whole entry): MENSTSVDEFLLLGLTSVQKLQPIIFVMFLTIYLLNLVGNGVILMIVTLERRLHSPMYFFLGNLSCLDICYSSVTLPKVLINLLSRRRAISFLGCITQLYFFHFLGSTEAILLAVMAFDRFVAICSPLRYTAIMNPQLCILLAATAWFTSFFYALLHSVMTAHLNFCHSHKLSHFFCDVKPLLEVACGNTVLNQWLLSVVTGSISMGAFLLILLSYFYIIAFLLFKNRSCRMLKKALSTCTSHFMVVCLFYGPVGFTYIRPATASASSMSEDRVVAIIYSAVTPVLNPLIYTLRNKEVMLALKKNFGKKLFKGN
# Conditions: stereoisomer not certain
# In short: as §1
row,SMILES,odorant receptor agonist call
1,CCC(C(=O)O)c1ccccc1 (centres undefined),inactive
2,CCCCCCCC(=O)[O-].[H+],inactive
3,CCCCOC(=O)C(C)OC(=O)CCC (centres undefined),inactive
4,CCCCCCC(=O)[O-].[H+],inactive
5,CCCCCO,inactive
6,CCCC(C)=O,inactive
7,O=c1ccc2ccccc2o1,active

# Target: T7, UniProt Q8VGB9
# T7 sequence (whole entry): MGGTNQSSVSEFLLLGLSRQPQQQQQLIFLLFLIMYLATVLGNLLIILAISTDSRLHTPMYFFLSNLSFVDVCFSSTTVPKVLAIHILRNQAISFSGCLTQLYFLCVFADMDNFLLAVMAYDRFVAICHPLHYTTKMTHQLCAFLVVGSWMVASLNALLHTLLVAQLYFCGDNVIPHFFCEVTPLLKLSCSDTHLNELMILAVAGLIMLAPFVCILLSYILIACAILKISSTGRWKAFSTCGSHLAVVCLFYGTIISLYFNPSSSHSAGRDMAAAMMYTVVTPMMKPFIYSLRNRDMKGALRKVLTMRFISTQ
# Conditions: stereoisomer not certain
# In short: as §1
row,SMILES,odorant receptor agonist call
1,CC=CC(=O)C1=C(C)CCCC1(C)C,inactive
2,CCCCCOC(=O)CCC,inactive
3,CCCCCCCCCCOC(C)=O,inactive
4,CCCCCOC(=O)CC,inactive
5,CC1CCC(C(C)C)C(=O)C1 (centres undefined),inactive
6,CCCCCCCOC(=O)C(C)C,inactive
7,COc1nccnc1C(C)C,inactive
8,Cc1ccccc1OC(=O)C(C)C,inactive
9,CCC(C)c1nccnc1OC (centres undefined),inactive
10,CC1CC=CCCCCCCCCCC(=O)C1 (centres undefined),inactive
11,CC=C(C)C=O,inactive
12,CSSSC,inactive
13,C=C(C)C1CCC2(C)OC2C1 (centres undefined),inactive
14,C=C(C)C1CC=C(C)CC1 (centres undefined),inactive
15,CCOC(=O)C(C)CC (centres undefined),inactive
16,O=C(OCc1ccccc1)c1ccccc1O,inactive
17,CCC(C)O (centres undefined),inactive
18,Cc1occc1SSc1ccoc1C,inactive
19,CC(=O)OCc1ccc2c(c1)OCO2,inactive
20,CC(=O)OCCc1ccccc1,inactive
21,c1ccc2ncccc2c1,inactive
